Results: ChEMBL document CHEMBL2010670, “Discovery of a clinical stage multi-kinase inhibitor sodium (E)-2-{2-methoxy-5-[(2',4',6'-trimethoxystyrylsulfonyl)methyl]phenylamino}acetate (ON 01910.Na): synthesis, structure-activity relationship, and biological activity” (J Med Chem, 2011)
pIC50: −log10 of the molar value.

What was measured:
HFL1 [1] = experiment: Induction of apoptosis in human HFL1 cells assessed as PARP1 cleavage at 0.25 to 5 uM after 48 hrs by Western blot analysis; assay type: cell-based; conditions: hfl1, 48 h
In short: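 DU145 or HFL-1 cells plated at 3.0 × 10⁶ per […], treated 24 h later with DMSO or compound for 48 h. Frozen pellets lysed in 1% NP40/PBS with protease inhibitors. Equal protein run on 10% SDS-PAGE, transferred to nitrocellulose, probed with anti-PARP antibody, ECL detection.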

COLO 205 = experiment: Cytotoxicity against human COLO205 cells after 96 hrs by trypan blue exclusion assay; assay type: functional, cell-based; conditions: COLO 205, 96 h
In short: (§1)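 Cells grown in DMEM or RPMI with 10% FBS and penicillin-streptomycin, seeded at 1.0 × 10⁵ cells/mL/well in 6-well dishes. Compound added at a range of concentrations 24 h after seeding. Viable cells counted by trypan blue exclusion from duplicate wells after 96 h of exposure; dose-response end point.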

MIA PaCa-2 = experiment: Cytotoxicity against human MIAPaCa2 cells after 96 hrs by trypan blue exclusion assay; assay type: functional, cell-based; conditions: MIA PaCa-2, 96 h; in short: as §1
[2] = Cytotoxicity against human COLO320 cells after 96 hrs by trypan blue exclusion assay; assay type: functional, cell-based; conditions: COLO 320, 96 h; in short: as §1
MOLT-4 = experiment: Cytotoxicity against human MOLT4 cells after 96 hrs by trypan blue exclusion assay; assay type: functional, cell-based; conditions: MOLT-4, 96 h; in short: as §1
DU-145 = experiment: Cytotoxicity against human DU145 cells after 96 hrs by trypan blue exclusion assay; assay type: functional, cell-based; conditions: du-145; in short: as §1
NCI-H157 = experiment: Cytotoxicity against human NCI-H157 cells after 96 hrs by trypan blue exclusion assay; assay type: functional, cell-based; conditions: NCI-H157, 96 h; in short: as §1
CEM/C2 [3] = experiment: Cytotoxicity against multidrug-resistant human CEM/C2 cells assessed as cell viability after 96 hrs by trypan blue exclusion; assay type: functional, cell-based; conditions: CEM/C2, 96 h
In short: (§2)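 Cells grown in DMEM or RPMI with 10% FBS and 1 unit/mL penicillin-streptomycin, seeded at 1.0 × 10⁵ cells/mL/well in 6-well dishes; compound added 24 h later at various concentrations. After 96 h of treatment, viable cells counted by trypan blue exclusion in duplicate wells; dose-response end point.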

[4] = Cytotoxicity against human KG1a cells after 96 hrs by trypan blue exclusion assay; assay type: functional, cell-based; conditions: KG-1a; in short: as §1
MDA-MB-231 = experiment: Cytotoxicity against human MDA-MB-231 cells after 96 hrs by trypan blue exclusion assay; assay type: functional, cell-based; conditions: MDA-MB-231, 96 h; in short: as §1
PANC-1 = experiment: Cytotoxicity against human PANC1 cells after 96 hrs by trypan blue exclusion assay; assay type: functional, cell-based; conditions: PANC-1, 96 h; in short: as §1
HL-60 = experiment: Cytotoxicity against human HL60 cells after 96 hrs by trypan blue exclusion assay; assay type: functional, cell-based; conditions: HL-60, 96 h; in short: as §1
Daudi = experiment: Cytotoxicity against human Daudi cells after 96 hrs by trypan blue exclusion assay; assay type: functional, cell-based; in short: as §1
NCI-H417 = experiment: Cytotoxicity against human NCI-N417 cells after 96 hrs by trypan blue exclusion assay; assay type: functional, cell-based; conditions: NCI-H417, 96 h; in short: as §1
2008 = experiment: Cytotoxicity against human 2008 cells assessed as cell viability after 96 hrs by trypan blue exclusion; assay type: functional, cell-based; conditions: Homo sapiens, 2008, 96 h; in short: as §1
[5] = Cytotoxicity against human MES-SA cells assessed as cell viability after 96 hrs by trypan blue exclusion; assay type: functional, cell-based; in short: as §1
KB = experiment: Cytotoxicity against human KB cells after 96 hrs by trypan blue exclusion assay; assay type: functional, cell-based; in short: as §1
HEL = experiment: Cytotoxicity against human HEL cells after 96 hrs by trypan blue exclusion assay; assay type: functional, cell-based; in short: as §1
[6] = Cytotoxicity against multidrug-resistant human 2008/17/4 cells assessed as cell viability after 96 hrs by trypan blue exclusion; assay type: functional, cell-based; in short: as §2
HFL1 [7] = experiment: Cell cycle arrest in human HFL1 cells assessed as accumulation at G1 phase at 0.1 to 1 uM after 24 hrs by propidium iodide staining-based flow cytometric analysis; assay type: ADME; conditions: hfl1, 24 h
In short: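 DMEM with 10% FBS; 1.0 × 10⁶ cells/dish, treated 24 h after plating and harvested 24 h after treatment. Trypsinized cells were pooled with floating cells, PBS-washed and fixed in ice-cold 70% ethanol for ≥24 h. Cells were stained with propidium iodide plus RNase A for 30 min at 37 °C. DNA content was read by flow cytometry with cell-cycle modelling.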

[8] = Cytotoxicity against human WM793 cells after 96 hrs by trypan blue exclusion assay; assay type: functional, cell-based; conditions: WM793, 96 h; in short: as §2
RPMI-7951 = experiment: Cytotoxicity against human RPMI7951 cells after 96 hrs by trypan blue exclusion assay; assay type: functional, cell-based; conditions: RPMI-7951, 96 h; in short: as §2
AGS = experiment: Cytotoxicity against human AGS cells after 96 hrs by trypan blue exclusion assay; assay type: functional, cell-based; in short: as §1
NCI-H1975 = experiment: Cytotoxicity against human NCI-H1975 cells after 96 hrs by trypan blue exclusion assay; assay type: functional, cell-based; conditions: NCI-H1975, 96 h; in short: as §1
[9] = Cytotoxicity against human RF1 cells after 96 hrs by trypan blue exclusion assay; assay type: functional, cell-based; conditions: RF1, 96 h; in short: as §2
BT-20 = experiment: Antitumor activity in human BT20 cells xenografted in NCR-nu/nu, Taconic mouse assessed as decrease in tumor volume at 200 mg/kg, ip administered every other day for 22 days relative to control; assay type: functional; conditions: route intraperitoneal
In short: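 Female athymic NCR-nu/nu mice received 0.5–1.0 x10⁷ BT20 cells subcutaneously in the hind leg. Dosing began about 14 days later, with tumors near 70 mm³. Groups of N=9 got 200 mg/kg in PBS or PBS vehicle, Q2D x 20. Two tumor dimensions were measured by caliper three times weekly, and V = L×S²×π/6. Body weight and toxicity signs were tracked. Group means ±SEM.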

NCI-H187 = experiment: Cytotoxicity against human NCI-H187 cells after 96 hrs by trypan blue exclusion assay; assay type: functional, cell-based; conditions: NCI-H187, 96 h; in short: as §1
[10] = Aqueous solubility of the compound; assay type: physicochemical; conditions: water
MDA-MB-157 = experiment: Cytotoxicity against human MDA-MB-157 cells after 96 hrs by trypan blue exclusion assay; assay type: functional, cell-based; conditions: MDA-MB-157, 96 h; in short: as §1
[11] = Cytotoxicity against human […] cells after 96 hrs by trypan blue exclusion assay; assay type: functional, cell-based; in short: as §2
K562 = experiment: Cytotoxicity against human K562 cells after 96 hrs by trypan blue exclusion assay; assay type: functional, cell-based; conditions: k562; in short: as §1
Mus musculus = experiment: Toxicity against NCR-nu/nu, Taconic mouse xenografted with human BT20 cells assessed as decrease in body weight at 200 mg/kg, ip administered every other day for 22 days; assay type: organism-based, BT-20; set-up: dose 200 mg/kg, route intraperitoneal; scale not given: the % may be the effect or the level left; conditions: in vivo, 528 h
In short: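 Female athymic nude mice bearing subcutaneous BT20 hind-leg xenografts (0.5–1.0 × 10⁷ cells) grouped about 14 days later at ~70 mm³ (N=9). Dosed 200 mg/kg in PBS or PBS alone, Q2D × 20; methods state tail-vein IV, legend states IP. Body weight recorded at each tumor measurement, three times weekly; observed for toxicity signs; mean ± SEM.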

CEM/C2 [12] = experiment: Resistance ratio of IC50 for human CEM cells to IC50 for multidrug-resistant human CEM/C2 cells; assay type: functional
In short: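 Cells were grown in DMEM or RPMI with 10% FBS and plated at 1.0 × 10⁵ cells/mL/well in 6-well dishes. Compound was added 24 h later at various concentrations for 96 h. Viable cells were counted from duplicate wells by trypan blue exclusion, and the IC50 of each line gave the ratio.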

[13] = Cytotoxicity against human WM239A cells after 96 hrs by trypan blue exclusion assay; assay type: functional, cell-based; in short: as §2
HeLa = experiment: Cytotoxicity against human HeLa cells after 96 hrs by trypan blue exclusion assay; assay type: functional, cell-based; in short: as §1

**Q.** What does the source list for `COc1cc(OC)c(/C=C/S(=O)(=O)Cc2ccc(OC)c(NCC(=O)[O-])c2)c(OC)c1.[Na+]` [RIGOSERTIB SODIUM]?
**A.** Activity (HFL1 [1]): Non-toxic; pIC50 (COLO 205): 6.82; pIC50 (MIA PaCa-2): 7.30; pIC50 [2]: 7.22; pIC50 (MOLT-4): 7.40; pIC50 (DU-145): 7.00; pIC50 (NCI-H157): 7.10; pIC50 (CEM/C2 [3]): 7.30; pIC50 [4]: 7.52; pIC50 (MDA-MB-231): 7.60; pIC50 (PANC-1): 7.40; pIC50 (HL-60): 7.70; pIC50 (Daudi): 6.82; pIC50 (NCI-H417): 7.10; pIC50 2008: 6.82; pIC50 [5]: 7.00; pIC50 (KB): 7.15; pIC50 (HEL): 7.30; pIC50 [6]: 7.00; Activity (HFL1 [7]): Toxic; pIC50 [8]: 7.12; pIC50 (RPMI-7951): 7.60; pIC50 (AGS): 7.10; pIC50 (NCI-H1975): 7.05; pIC50 [9]: 7.30; fold change (FC) (BT-20): 2.5; pIC50 (NCI-H187): 7.10; solubility [10]: 28 mg/mL; pIC50 (MDA-MB-157): 7.12; pIC50 [11]: 8.00; pIC50 (K562): 7.82; Activity (Mus musculus): < 10%; Ratio IC50 (CEM/C2 [12]): 2; pIC50 [13]: 7.12; pIC50 (HeLa): 7.00
